Experimental data published in ChEMBL document CHEMBL1158358, “Synthesis, antimicrobial and cytotoxic activities of some 5-arylidene-4-thioxo-thiazolidine-2-ones” (Eur J Med Chem, 2009).
In brackets after ≈: the same amount, converted by molar mass.

Assays:
Assay type in all cases: functional
Staphylococcus aureus [1] = experiment: Antimicrobial activity against Staphylococcus aureus UFPEDA 01 after 20 hrs by twofold serial dilution technique; conditions: UFPEDA 01, 20 h
Method in brief: (§1)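 Twofold serial dilution MIC in agar plates against Gram-positive strains and multidrug-resistant clinical isolates. Inoculum applied was 10⁵ CFU/plate. Plates with culture medium plus DMSO served as negative control. MIC was read after incubation at 35 °C for 20 h.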

Bacillus subtilis [2] = experiment: Antimicrobial activity against Bacillus subtilis UFPEDA 16 after 20 hrs by twofold serial dilution technique; conditions: UFPEDA 16, 20 h
Method in brief: (§2)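 MIC was determined by twofold serial dilution. Bacteria were tested in plates at 10⁵ CFU/plate and read after 20 h. C. albicans was tested in tubes at 10³ CFU/tube and read after 48 h. All incubations were at 35 °C. Medium plus DMSO served as the negative control.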

Micrococcus luteus [3] = experiment: Antimicrobial activity against Micrococcus luteus UFPEDA 06 after 20 hrs by twofold serial dilution technique; conditions: UFPEDA 06, 20 h; method in brief: as §2
Enterococcus faecalis [4] = experiment: Antimicrobial activity against Enterococcus faecalis UFPEDA 138 after 20 hrs by twofold serial dilution technique; conditions: UFPEDA 138, 20 h; method in brief: as §2
[5] = tested on: Mycolicibacterium smegmatis; experiment: Antimicrobial activity against Mycobacterium smegmatis UFPEDA 71 after 20 hrs by twofold serial dilution technique; conditions: UFPEDA 71, 20 h; method in brief: as §2
Candida albicans [6] = experiment: Antimicrobial activity against Candida albicans UFPEDA 1007 after 48 hrs by twofold serial dilution technique; conditions: UFPEDA 1007, 48 h; method in brief: as §2
Staphylococcus aureus [7] = experiment: Antimicrobial activity against multidrug-resistant Staphylococcus aureus H.C. 20981 isolate after 20 hrs by twofold serial dilution technique; conditions: H.C. 20981, 20 h; method in brief: as §1
Staphylococcus aureus [8] = experiment: Antimicrobial activity against multidrug-resistant Staphylococcus aureus H.C. 21141 isolate after 20 hrs by twofold serial dilution technique; conditions: H.C. 21141, 20 h; method in brief: as §1
Staphylococcus aureus [9] = experiment: Antimicrobial activity against multidrug-resistant Staphylococcus aureus H.C. 21036 isolate after 20 hrs by twofold serial dilution technique; conditions: H.C. 21036, 20 h; method in brief: as §1
Staphylococcus aureus [10] = experiment: Antimicrobial activity against multidrug-resistant Staphylococcus aureus H.C. 20489 isolate after 20 hrs by twofold serial dilution technique; conditions: H.C. 20489, 20 h; method in brief: as §1
Staphylococcus aureus [11] = experiment: Antimicrobial activity against multidrug-resistant Staphylococcus aureus H.C. 20794 isolate after 20 hrs by twofold serial dilution technique; conditions: H.C. 20794, 20 h; method in brief: as §1
Staphylococcus aureus [12] = experiment: Antimicrobial activity against multidrug-resistant Staphylococcus aureus H.C. 20905 isolate after 20 hrs by twofold serial dilution technique; conditions: H.C. 20905, 20 h; method in brief: as §1
Enterococcus faecalis [13] = experiment: Antimicrobial activity against multidrug-resistant Enterococcus faecalis H.C. 21752 isolate after 20 hrs by twofold serial dilution technique; conditions: H.C. 21752, 20 h; method in brief: as §1
Enterococcus faecalis [14] = experiment: Antimicrobial activity against multidrug-resistant Enterococcus faecalis H.C. 21944 isolate after 20 hrs by twofold serial dilution technique; conditions: H.C. 21944, 20 h; method in brief: as §1
Enterococcus faecalis [15] = experiment: Antimicrobial activity against multidrug-resistant Enterococcus faecalis H.C. 24708 isolate after 20 hrs by twofold serial dilution technique; conditions: H.C. 24708, 20 h; method in brief: as §1
Enterococcus faecalis [16] = experiment: Antimicrobial activity against multidrug-resistant Enterococcus faecalis H.C. 24962 isolate after 20 hrs by twofold serial dilution technique; conditions: H.C. 24962, 20 h; method in brief: as §1
Staphylococcus [17] = experiment: Antimicrobial activity against coagulase-negative Staphylococcus H.A.M. 278 isolate after 20 hrs by twofold serial dilution technique; conditions: H.A.M. 278, 20 h; method in brief: as §2
Staphylococcus [18] = experiment: Antimicrobial activity against coagulase-negative Staphylococcus H.A.M. 338 isolate after 20 hrs by twofold serial dilution technique; conditions: H.A.M. 338, 20 h; method in brief: as §2
NCI-H292 [19] = experiment: Cytotoxicity against human NCI-H292 cells at 10 ug/mL after 72 hrs by MTT assay; conditions: NCI-H292, 72 h, read-out: GI
Method in brief: (§3)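 MTT antiproliferative assay. Cells were diluted to 10⁵ cells/mL in 96-well plates and preincubated for 24 h at 37 °C in humid 5% CO₂. Compounds or vincristine (reference) were then added. Formazan was dissolved and OD read at 540 nm, compared with medium-only control cells. Run in triplicate.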

NCI-H292 [20] = experiment: Cytotoxicity against human NCI-H292 cells at 5 ug/mL after 72 hrs by MTT assay; conditions: NCI-H292, 72 h, read-out: GI; method in brief: as §3
NCI-H292 [21] = experiment: Cytotoxicity against human NCI-H292 cells at 2.5 ug/mL after 72 hrs by MTT assay; conditions: NCI-H292, 72 h, read-out: GI; method in brief: as §3
NCI-H292 [22] = experiment: Cytotoxicity against human NCI-H292 cells at 1.25 ug/mL after 72 hrs by MTT assay; conditions: NCI-H292, 72 h, read-out: GI; method in brief: as §3
HEp-2 [23] = experiment: Cytotoxicity against human Hep2 cells at 10 ug/mL after 72 hrs by MTT assay; conditions: HEp-2, 72 h, read-out: GI; method in brief: as §3
HEp-2 [24] = experiment: Cytotoxicity against human Hep2 cells at 5 ug/mL after 72 hrs by MTT assay; conditions: HEp-2, 72 h, read-out: GI; method in brief: as §3
HEp-2 [25] = experiment: Cytotoxicity against human Hep2 cells at 2.5 ug/mL after 72 hrs by MTT assay; conditions: HEp-2, 72 h, read-out: GI; method in brief: as §3
HEp-2 [26] = experiment: Cytotoxicity against human Hep2 cells at 1.25 ug/mL after 72 hrs by MTT assay; conditions: HEp-2, 72 h, read-out: GI; method in brief: as §3
Serratia marcescens = experiment: Antimicrobial activity against Serratia marcescens UFPEDA 398 at 300 ug/disk after 24 hrs by disk diffusion method; conditions: UFPEDA 398, 24 h, read-out: IZ
Method in brief: (§4)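 Preliminary screen by disk diffusion. Paper disks (6 mm) holding 300 µg of compound were placed on agar plates inoculated with a standardized microbial suspension. DMSO-only disks served as negative controls. A mean inhibition zone below 7 mm was scored as no sensitivity. Values are means, n = 3.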

Escherichia coli = experiment: Antimicrobial activity against Escherichia coli UFPEDA 224 at 300 ug/disk after 24 hrs by disk diffusion method; conditions: UFPEDA 224, 24 h, read-out: IZ; method in brief: as §4
Staphylococcus aureus [27] = experiment: Antimicrobial activity against Staphylococcus aureus UFPEDA 01 at 300 ug/disk after 24 hrs by disk diffusion method; conditions: UFPEDA 01, 24 h, read-out: IZ; method in brief: as §4
Bacillus subtilis [28] = experiment: Antimicrobial activity against Bacillus subtilis UFPEDA 16 at 300 ug/disk after 24 hrs by disk diffusion method; conditions: UFPEDA 16, 24 h, read-out: IZ; method in brief: as §4
Micrococcus luteus [29] = experiment: Antimicrobial activity against Micrococcus luteus UFPEDA 06 at 300 ug/disk after 24 hrs by disk diffusion method; conditions: UFPEDA 06, 24 h, read-out: IZ; method in brief: as §4
Enterococcus faecalis [30] = experiment: Antimicrobial activity against Enterococcus faecalis UFPEDA 138 at 300 ug/disk after 24 hrs by disk diffusion method; conditions: UFPEDA 138, 24 h, read-out: IZ; method in brief: as §4
Pseudomonas aeruginosa = experiment: Antimicrobial activity against Pseudomonas aeruginosa UFPEDA 39 at 300 ug/disk after 24 hrs by disk diffusion method; conditions: UFPEDA 39, 24 h, read-out: IZ; method in brief: as §4
[31] = tested on: Mycolicibacterium smegmatis; experiment: Antimicrobial activity against Mycobacterium smegmatis UFPEDA 71 at 300 ug/disk after 24 hrs by disk diffusion method; conditions: UFPEDA 71, 24 h, read-out: IZ; method in brief: as §4
Candida albicans [32] = experiment: Antimicrobial activity against Candida albicans UFPEDA 1007 at 300 ug/disk after 48 hrs by disk diffusion method; conditions: UFPEDA 1007, 48 h, read-out: IZ; method in brief: as §4

SMILES | MIC (Staphylococcus aureus [1]) [µg/mL] | MIC (Bacillus subtilis [2]) [µg/mL] | MIC (Micrococcus luteus [3]) [µg/mL] | MIC (Enterococcus faecalis [4]) [µg/mL] | MIC [5] [µg/mL] | MIC (Staphylococcus aureus [7]) [µg/mL] | MIC (Staphylococcus aureus [8]) [µg/mL] | MIC (Staphylococcus aureus [9]) [µg/mL] | MIC (Staphylococcus aureus [10]) [µg/mL] | MIC (Staphylococcus aureus [11]) [µg/mL] | MIC (Staphylococcus aureus [12]) [µg/mL] | MIC (Enterococcus faecalis [13]) [µg/mL] | MIC (Enterococcus faecalis [14]) [µg/mL] | MIC (Enterococcus faecalis [15]) [µg/mL] | MIC (Enterococcus faecalis [16]) [µg/mL] | MIC (Staphylococcus [17]) [µg/mL] | MIC (Staphylococcus [18]) [µg/mL] | zone of inhibition at 300 µg/disc (Serratia marcescens) [mm] | zone of inhibition at 300 µg/disc (Escherichia coli) [mm] | zone of inhibition at 300 µg/disc (Staphylococcus aureus [27]) [mm] | also measured
O=C1NC(=S)/C(=C/c2cccc(F)c2)S1 | 4 (≈ 16.7 µM) | 16 (≈ 66.9 µM) | 16 (≈ 66.9 µM) | 32 (≈ 134 µM) | 32 (≈ 134 µM) | 2 (≈ 8.36 µM) | 16 (≈ 66.9 µM) | 2 (≈ 8.36 µM) | 2 (≈ 8.36 µM) | 2 (≈ 8.36 µM) | 2 (≈ 8.36 µM) | 16 (≈ 66.9 µM) | 8 (≈ 33.4 µM) | 8 (≈ 33.4 µM) | 8 (≈ 33.4 µM) | 16 (≈ 66.9 µM) | 16 (≈ 66.9 µM) | < 7 | < 7 | 28 | MIC (Candida albicans [6]): 64 µg/mL (≈ 267 µM); inhibition of growth at 10 µg/mL (NCI-H292 [19]): 26.8%; inhibition of growth at 5 µg/mL (NCI-H292 [20]): 13.1%; inhibition of growth at 2.5 µg/mL (NCI-H292 [21]): 3.43%; inhibition of growth at 1.25 µg/mL (NCI-H292 [22]): 2.1%; inhibition of growth at 10 µg/mL (HEp-2 [23]): 20.9%; inhibition of growth at 5 µg/mL (HEp-2 [24]): 19.8%; inhibition of growth at 2.5 µg/mL (HEp-2 [25]): 7.03%; inhibition of growth at 1.25 µg/mL (HEp-2 [26]): 0.84%; zone of inhibition at 300 µg/disc (Bacillus subtilis [28]): 20 mm; zone of inhibition at 300 µg/disc (Micrococcus luteus [29]): 27 mm; zone of inhibition at 300 µg/disc (Enterococcus faecalis [30]): 22 mm; zone of inhibition at 300 µg/disc (Pseudomonas aeruginosa): < 7 mm; zone of inhibition at 300 µg/disc [31]: 20 mm; zone of inhibition at 300 µg/disc (Candida albicans [32]): 16 mm
O=C1NC(=S)/C(=C/c2ccccc2F)S1 | 8 (≈ 33.4 µM) | 32 (≈ 134 µM) | 32 (≈ 134 µM) | 32 (≈ 134 µM) | 32 (≈ 134 µM) | 4 (≈ 16.7 µM) | 8 (≈ 33.4 µM) | 2 (≈ 8.36 µM) | 4 (≈ 16.7 µM) | 8 (≈ 33.4 µM) | 8 (≈ 33.4 µM) | 32 (≈ 134 µM) | 32 (≈ 134 µM) | 32 (≈ 134 µM) | 32 (≈ 134 µM) | 32 (≈ 134 µM) | 16 (≈ 66.9 µM) | < 7 | < 7 | 24 | MIC (Candida albicans [6]): 32 µg/mL (≈ 134 µM); inhibition of growth at 10 µg/mL (NCI-H292 [19]): 40.4%; inhibition of growth at 5 µg/mL (NCI-H292 [20]): 25.2%; inhibition of growth at 2.5 µg/mL (NCI-H292 [21]): 7.78%; inhibition of growth at 1.25 µg/mL (NCI-H292 [22]): 4.29%; inhibition of growth at 10 µg/mL (HEp-2 [23]): 11.2%; inhibition of growth at 5 µg/mL (HEp-2 [24]): 8.86%; inhibition of growth at 2.5 µg/mL (HEp-2 [25]): 1.66%; inhibition of growth at 1.25 µg/mL (HEp-2 [26]): -8.34%; zone of inhibition at 300 µg/disc (Bacillus subtilis [28]): 23 mm; zone of inhibition at 300 µg/disc (Micrococcus luteus [29]): 25 mm; zone of inhibition at 300 µg/disc (Enterococcus faecalis [30]): 20 mm; zone of inhibition at 300 µg/disc (Pseudomonas aeruginosa): < 7 mm; zone of inhibition at 300 µg/disc [31]: 20 mm; zone of inhibition at 300 µg/disc (Candida albicans [32]): 16 mm
CC1=C(C(=O)O)N2C(=O)[C@@H](NC(=O)[C@H](N)c3ccccc3)[C@H]2SC1 [CEPHALEXIN ANHYDROUS] | ≤ 1 | ≤ 1 | ≤ 1 | 64 (≈ 184 µM) | > 128 | 8 (≈ 23 µM) | 2 (≈ 5.76 µM) | > 128 | 2 (≈ 5.76 µM) | 4 (≈ 11.5 µM) | > 128 | 64 (≈ 184 µM) | 64 (≈ 184 µM) | 64 (≈ 184 µM) | 64 (≈ 184 µM) | 128 (≈ 368 µM) | 128 (≈ 368 µM) |  |  |  | 
O=C1CSC(=O)N1 [THIAZOLIDINEDIONE] |  |  |  |  |  |  |  |  |  |  |  |  |  |  |  |  |  | < 7 | < 7 | < 7 | zone of inhibition at 300 µg/disc (Bacillus subtilis [28]): < 7 mm; zone of inhibition at 300 µg/disc (Micrococcus luteus [29]): < 7 mm; zone of inhibition at 300 µg/disc (Enterococcus faecalis [30]): < 7 mm; zone of inhibition at 300 µg/disc (Pseudomonas aeruginosa): < 7 mm; zone of inhibition at 300 µg/disc [31]: < 7 mm; zone of inhibition at 300 µg/disc (Candida albicans [32]): < 7 mm
